From PubChem
TAAR1 antag – human TAAR1 antagonists, primary screen, Fluo-8 calcium fluorescence, CHO RD-HGA16 cells; antagonist; inhibition, % at 3 µM; AID 624466, 2012; actives 1.5% (n = 360,000); Trace amine-associated receptor 1 (Homo sapiens), Q96RJ0;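 active = inhibition above a per-plate cutoff, the mean inhibition of test compounds on that plate plus 3 SD, cut at about 49% in these data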
Target sequence (Q96RJ0 whole entry, looked up): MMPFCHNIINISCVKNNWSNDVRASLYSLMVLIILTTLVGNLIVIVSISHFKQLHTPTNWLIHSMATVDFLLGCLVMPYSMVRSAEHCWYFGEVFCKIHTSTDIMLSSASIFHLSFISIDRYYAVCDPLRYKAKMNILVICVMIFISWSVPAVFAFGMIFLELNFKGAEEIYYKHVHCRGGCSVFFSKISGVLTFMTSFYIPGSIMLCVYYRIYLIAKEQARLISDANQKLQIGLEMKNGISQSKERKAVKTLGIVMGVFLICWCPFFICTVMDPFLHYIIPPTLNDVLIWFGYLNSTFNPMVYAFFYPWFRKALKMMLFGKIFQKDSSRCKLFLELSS
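Material: CHO RD-HGA16 cells bearing hTAAR1; compound dosing: one-point dosing, 3 µM nominal final; schedule: dye loading 75 min at 37 °C, then 30 min room temperature; measured by: calcium fluorescence with Fluo-8; control set: vehicle and agonist controls; replication: n of 1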
OX1R antag-1 – OX1R (HCRTR1) antagonists, primary screen, fluorescence, CHO/OX1R cells, Fluo-8 calcium, orexin A; Fluo-8 calcium fluorescence; inhibition, % at 5 µM; actives 0.43% (n = 330,000); AID 434989, 2010;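 active = inhibition above its plate's threshold, mean inhibition of all tested compounds on the plate plus 3 SD, cut at about 37% in these data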
GPR7 antag – GPR7 receptor antagonists, primary screen, cell-based, fluorescence, single concentration. GPR7-expressing cells, fluorescence antagonist assay. inhibition, % at 4.4 µM. actives 1.1% (n = 290,000). AID 1861, 2009; in the data active = inhibition above about 16%, passing the limit was not always enough;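 note: cells stimulated with the agonist NPW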
CHO parental Ca – ATP-evoked calcium signal inhibitors, parental CHO, primary screen, counter-screen for OX1R antagonist project, cell-based, fluorescence, Fluo-8 calcium dye; inhibition, % at 5.6 µM; actives 0.63% (n = 330,000); parental CHO-K1, ATP-induced calcium, Fluo-8 fluorescence;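 active = inhibition above that plate's mean sample inhibition plus 3 SD, cut at about 26% in these data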
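Assay system – parental CHO cells · Reagent – ATP stimulus · Detection – intracellular calcium via Fluo-8 no-wash fluorescent dye · Evaluation – percent inhibition of ATP-evoked calcium rise, normalized to controls · Controls – ATP wells versus no-ATP DMSO wells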
OX1R antag-2 – antagonists of human orexin 1 receptor (OX1R). inhibition, % at 6.6 µM. AID 485270, 2010. Orexin/Hypocretin receptor type 1 (Homo sapiens), O43613. actives 1.8% (n = 330,000). OX1R-expressing cells, FRET antagonist read-out; in the data active = inhibition mostly above about 38%, no sharp cut-off; inactive = mostly below about 40%
TAAR1 agonist – human TAAR1 agonists, primary screen, Fluo-8 calcium fluorescence, CHO RD-HGA16 cells. Trace amine-associated receptor 1 (Homo sapiens), Q96RJ0. vehicle wells 0%, saturating PEA agonist 100%. activation, % at 3 µM. actives 0.99% (n = 360,000);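 active = activation above the mean activation of all test compounds in the run plus 3 SD, cut at about 38% in these data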
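Signal – calcium-sensitive Fluo-8 signal, excitation 470-495, emission 515-575 nm · System – RD-HGA16 (CHO) cells co-expressing Gα16 and hTAAR1 · Incubation – 17-24 h seeding, 75 min 37 °C dye, 30 min RT · Compound dosing – 3 µM single concentration · Repeats – no replicates (n 1)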
Each line names hits and unclear results; the compound was inactive in the other large screens. Most compounds without a hit are left out; they make up all but 4.6% or so of the library.

O=C(CSCc1cccc(Br)c1)N=Nc1c(O)[nH]c2ccccc12	OX1R antag-2 51.0
COc1ccc(C(CCN2CCOCC2)c2c(O)cc(OC)cc2OC)cc1 (centres undefined)	none (no result: GPR7 antag)
Cc1ccc2nc(SCC(=O)Nc3cc(C(C)(C)C)nn3-c3ccccc3)[nH]c2c1	none
O=C(Cn1nc(-c2ccccc2)ccc1=O)NCc1ccc2c(c1)OCO2	OX1R antag-2 72
CC(=O)Oc1ccccc1Cn1c(C)c(C(=O)NCc2ccc(F)cc2)sc1=O	none (no result: OX1R antag-1, GPR7 antag, CHO parental Ca, OX1R antag-2)
Cc1cccc(NC2=C(NC(=O)c3ccccc3)C(=O)c3ccccc3C2=O)c1	OX1R antag-2 75.0
O=C(Nc1ccccc1)C1=C[C@@H](c2ccc3c(c2)OCO3)C[C@@H](OCCCCO)O1	none (no result: GPR7 antag)
CCOC(=O)c1c(C)[nH]c(C(=O)C(C)OC(=O)c2cccc(OCc3c(C)noc3C)c2)c1C (centres undefined)	CHO parental Ca 49.2
Cn1c(CO)cnc1SCc1ccc([N+](=O)[O-])cc1	OX1R antag-2 73
c1ccc(-c2csc3ncnc(NCc4ccccn4)c23)cc1	TAAR1 antag 52.9
CCCC[n+]1ccn(C2=C([O-])c3ccccc3C(=O)/C2=N\S(=O)(=O)c2ccc(Br)cc2)c1	none
CCC(=O)NC(c1cccs1)c1cc(Cl)c2ccccc2c1O (centres undefined)	OX1R antag-2 48 (no result: GPR7 antag)
C[C@@H](CO)NC(=O)c1[nH]cnc1C(=O)Nc1cccc(Cl)c1	none (no result: OX1R antag-1, GPR7 antag, CHO parental Ca, OX1R antag-2)
CCOC(=O)Cc1csc(NC(=O)c2ccc([N+](=O)[O-])cc2[N+](=O)[O-])n1	none
O=c1c2ccccc2sn1-c1ccc(S(=O)(=O)N2CCCCC2)cc1	none
Cc1cc(=O)[nH]c(-c2ccccc2OC(F)(F)F)n1	none
Cc1n[nH]c(=S)n1/N=C/c1ccc(-c2ccccc2[N+](=O)[O-])o1	OX1R antag-2 68
Cc1c(C(=O)NCCN(C)C)n(C)c(=O)c2ccccc12	none (no result: OX1R antag-1, GPR7 antag, CHO parental Ca, OX1R antag-2)
O=[N+]([O-])c1ccc(Nc2ccccn2)c([N+](=O)[O-])c1	OX1R antag-2 36
COc1ccc(CNc2ncnc3c2[nH]c2ccccc23)cc1	OX1R antag-2 52
CCN(CC)C(=O)CSc1nnc2c3ccccc3n(C)c2n1	none
CN(CC(=O)NCCc1ccc(S(N)(=O)=O)cc1)S(=O)(=O)/C=C/c1ccccc1	none
CCc1nc(N2CCN(C(=S)NCCCOC)CC2)c2c3c(sc2n1)CCCC3	none
CSc1nc2ccc(NC(=O)c3cccs3)cc2s1	OX1R antag-2 37 (no result: GPR7 antag)
CCOc1ccccc1N1C(=O)CN(Cc2ccc(OC)c(OC)c2)C1=S	OX1R antag-2 56
CCOc1ccc(CC(=N)C2=C(O)CC(C)(C)CC2=O)cc1OCC	none
O=C(COC(=O)c1ccc(O)cc1)Nc1ccc(Cl)cc1	TAAR1 agonist 41
COc1ccc2cc(CCNS(=O)(=O)c3c(C)cc(C)cc3C)c(=O)[nH]c2c1	OX1R antag-2 76
O=C(N/N=C/c1cccn1-c1ccc([N+](=O)[O-])cc1)c1cccnc1	none
COc1cccc(NC(=O)NCc2c(-c3ccccc3)noc2C)c1	none
N#C/C(=N\Nc1ccc(S(=O)(=O)N2CCCCCC2)cc1)C(N)=S	OX1R antag-2 49
CC(=O)NC(c1cc(Cl)c2ccccc2c1O)C(C)C (centres undefined)	OX1R antag-2 40 (no result: GPR7 antag)
O=C(O)c1ccccc1Nc1ccc([N+](=O)[O-])cc1	none
O=[N+]([O-])CC1(n2nc3ccccc3n2)CCCCC1	none (no result: TAAR1 antag, GPR7 antag, TAAR1 agonist)
Cc1ccc(NC(=O)CCC(=O)NNC(=O)NC2CCCCC2)c(C)c1	none
C/C(=N\O)c1ccc(N2C(=O)C3CC=C(Cl)CC3C2=O)cc1 (centres undefined)	none
O=C(/C=C/c1ccccc1)c1ccc(NC2=NCCCS2)cc1	none
